Columns and labels:
Format in all cases: functional
[1] = system: Staphylococcus epidermidis; assay: Antimicrobial activity against Staphylococcus epidermidis ATCC 12228 by broth dilution method
Staphylococcus aureus [2] = assay: Antimicrobial activity against Staphylococcus aureus ATCC 29213 by broth dilution method; details: Staphylococcus aureus, ATCC 29213
Staphylococcus aureus [3] = assay: Bactericidal activity against methicillin-resistant Staphylococcus aureus clinical isolate 264 after 24 hrs; details: isolate 264, 24 h
Summary of the method: (§1)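 Bactericidal concentration: 0.1 ml from wells at the MIC dilution and the dilutions on either side was streaked onto tryptic soy agar and incubated 24 h. It was taken as the lowest drug concentration giving no growth (100% killing).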

Staphylococcus aureus [4] = assay: Bactericidal activity against methicillin-resistant Staphylococcus aureus clinical isolate 260 after 24 hrs; details: isolate 260, 24 h; summary of the method: as §1
Staphylococcus aureus [5] = assay: Bactericidal activity against methicillin-resistant Staphylococcus aureus clinical isolate 259 after 24 hrs; details: isolate 259, 24 h; summary of the method: as §1
Staphylococcus aureus [6] = assay: Bactericidal activity against methicillin-resistant Staphylococcus aureus clinical isolate 257 after 24 hrs; details: isolate 257, 24 h; summary of the method: as §1
Staphylococcus aureus [7] = assay: Bactericidal activity against methicillin-resistant Staphylococcus aureus clinical isolate 255 after 24 hrs; details: isolate 255, 24 h; summary of the method: as §1
Staphylococcus aureus [8] = assay: Bactericidal activity against methicillin-resistant Staphylococcus aureus clinical isolate 238 after 24 hrs; details: isolate 238, 24 h; summary of the method: as §1
Staphylococcus aureus [9] = assay: Bactericidal activity against methicillin-resistant Staphylococcus aureus clinical isolate 237 after 24 hrs; details: isolate 237, 24 h; summary of the method: as §1
Staphylococcus aureus [10] = assay: Bactericidal activity against methicillin-resistant Staphylococcus aureus clinical isolate 236 after 24 hrs; details: isolate 236, 24 h; summary of the method: as §1
Staphylococcus aureus [11] = assay: Bactericidal activity against methicillin-resistant Staphylococcus aureus clinical isolate 235 after 24 hrs; details: isolate 235, 24 h; summary of the method: as §1
Staphylococcus aureus [12] = assay: Bactericidal activity against methicillin-resistant Staphylococcus aureus clinical isolate 232 after 24 hrs; details: isolate 232, 24 h; summary of the method: as §1
Staphylococcus aureus [13] = assay: Bactericidal activity against methicillin-resistant Staphylococcus aureus clinical isolate 231 after 24 hrs; details: isolate 231, 24 h; summary of the method: as §1
Staphylococcus aureus [14] = assay: Bactericidal activity against methicillin-resistant Staphylococcus aureus clinical isolate 227 after 24 hrs; details: isolate 227, 24 h; summary of the method: as §1
Staphylococcus aureus [15] = assay: Bactericidal activity against methicillin-resistant Staphylococcus aureus clinical isolate 225 after 24 hrs; details: isolate 225, 24 h; summary of the method: as §1
Staphylococcus aureus [16] = assay: Bactericidal activity against methicillin-resistant Staphylococcus aureus clinical isolate 215 after 24 hrs; details: isolate 215, 24 h; summary of the method: as §1
Staphylococcus aureus [17] = assay: Bactericidal activity against methicillin-resistant Staphylococcus aureus clinical isolate 212 after 24 hrs; details: isolate 212, 24 h; summary of the method: as §1
Staphylococcus aureus [18] = assay: Bactericidal activity against methicillin-resistant Staphylococcus aureus clinical isolate 207 after 24 hrs; details: isolate 207, 24 h; summary of the method: as §1
Staphylococcus aureus [19] = assay: Bactericidal activity against methicillin-resistant Staphylococcus aureus clinical isolate 195 after 24 hrs; details: isolate 195, 24 h; summary of the method: as §1
Staphylococcus aureus [20] = assay: Bactericidal activity against methicillin-resistant Staphylococcus aureus clinical isolate 178 after 24 hrs; details: isolate 178, 24 h; summary of the method: as §1
Staphylococcus aureus [21] = assay: Bactericidal activity against methicillin-resistant Staphylococcus aureus clinical isolate 176 after 24 hrs; details: isolate 176, 24 h; summary of the method: as §1
Escherichia coli [22] = assay: Bactericidal activity against Escherichia coli ATCC 11229 after 24 hrs; details: ATCC 11229, 24 h
Summary of the method: (§2)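 MBC: after MIC determination, 0.1 ml from the MIC well and from two dilutions either side streaked on tryptic soy agar, incubated 24 h; MBC taken as lowest concentration giving no growth (100% kill).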

[23] = system: Staphylococcus epidermidis; assay: Bactericidal activity against Staphylococcus epidermidis ATCC 12228 after 24 hrs; details: ATCC 12228, 24 h; summary of the method: as §2
Staphylococcus aureus [24] = assay: Bactericidal activity against Staphylococcus aureus ATCC 29213 after 24 hrs; details: ATCC 29213, 24 h; summary of the method: as §1
Candida parapsilosis = assay: Antimicrobial activity against Candida parapsilosis ATCC 90030 by broth dilution method; details: Lodderomyces parapsilosis
Nakaseomyces glabratus = assay: Antimicrobial activity against Candida glabrata ATCC 18804 by broth dilution method
Candida albicans = assay: Antimicrobial activity against Candida albicans ATCC 22019 by broth dilution method
Candida tropicalis = assay: Antimicrobial activity against Candida tropicalis ATCC 750 by broth dilution method
Staphylococcus aureus [25] = assay: Antimicrobial activity against methicillin-resistant Staphylococcus aureus clinical isolate by broth dilution method
Staphylococcus aureus [26] = assay: Antimicrobial activity against methicillin-resistant Staphylococcus aureus clinical isolate 264 by broth dilution method
Staphylococcus aureus [27] = assay: Antimicrobial activity against methicillin-resistant Staphylococcus aureus clinical isolate 260 by broth dilution method
Staphylococcus aureus [28] = assay: Antimicrobial activity against methicillin-resistant Staphylococcus aureus clinical isolate 257 by broth dilution method
Staphylococcus aureus [29] = assay: Antimicrobial activity against methicillin-resistant Staphylococcus aureus clinical isolate 259 by broth dilution method
Staphylococcus aureus [30] = assay: Antimicrobial activity against methicillin-resistant Staphylococcus aureus clinical isolate 238 by broth dilution method
Staphylococcus aureus [31] = assay: Antimicrobial activity against methicillin-resistant Staphylococcus aureus clinical isolate 255 by broth dilution method
Staphylococcus aureus [32] = assay: Antimicrobial activity against methicillin-resistant Staphylococcus aureus clinical isolate 237 by broth dilution method
Staphylococcus aureus [33] = assay: Antimicrobial activity against methicillin-resistant Staphylococcus aureus clinical isolate 236 by broth dilution method
Staphylococcus aureus [34] = assay: Antimicrobial activity against methicillin-resistant Staphylococcus aureus clinical isolate 235 by broth dilution method
Staphylococcus aureus [35] = assay: Antimicrobial activity against methicillin-resistant Staphylococcus aureus clinical isolate 232 by broth dilution method
Staphylococcus aureus [36] = assay: Antimicrobial activity against methicillin-resistant Staphylococcus aureus clinical isolate 227 by broth dilution method
Staphylococcus aureus [37] = assay: Antimicrobial activity against methicillin-resistant Staphylococcus aureus clinical isolate 231 by broth dilution method
Staphylococcus aureus [38] = assay: Antimicrobial activity against methicillin-resistant Staphylococcus aureus clinical isolate 225 by broth dilution method
Staphylococcus aureus [39] = assay: Antimicrobial activity against methicillin-resistant Staphylococcus aureus clinical isolate 215 by broth dilution method
Staphylococcus aureus [40] = assay: Antimicrobial activity against methicillin-resistant Staphylococcus aureus clinical isolate 218 by broth dilution method
Staphylococcus aureus [41] = assay: Antimicrobial activity against methicillin-resistant Staphylococcus aureus clinical isolate 212 by broth dilution method
Staphylococcus aureus [42] = assay: Antimicrobial activity against methicillin-resistant Staphylococcus aureus clinical isolate 207 by broth dilution method
Staphylococcus aureus [43] = assay: Antimicrobial activity against methicillin-resistant Staphylococcus aureus clinical isolate 205 by broth dilution method
Staphylococcus aureus [44] = assay: Antimicrobial activity against methicillin-resistant Staphylococcus aureus clinical isolate 195 by broth dilution method
Staphylococcus aureus [45] = assay: Antimicrobial activity against methicillin-resistant Staphylococcus aureus clinical isolate 178 by broth dilution method
Staphylococcus aureus [46] = assay: Antimicrobial activity against methicillin-resistant Staphylococcus aureus clinical isolate 176 by broth dilution method
Pseudomonas aeruginosa = assay: Antimicrobial activity against Pseudomonas aeruginosa ATCC 27853 by broth dilution method
Escherichia coli [47] = assay: Antimicrobial activity against Escherichia coli ATCC 11229 by broth dilution method

CCCCCCCCCOc1ccc(CNC(CO)(CO)CO)cc1.Cl
-logMIC [1]: 4.68
MIC ([1]; Staphylococcus epidermidis, ATCC 12228): 8 µg/mL
MIC (Staphylococcus aureus [2]): 8 µg/mL
MBC (Staphylococcus aureus [3]): 32 µg/mL
MBC (Staphylococcus aureus [4]): 32 µg/mL
MBC (Staphylococcus aureus [5]): 32 µg/mL
MBC (Staphylococcus aureus [6]): 64 µg/mL
MBC (Staphylococcus aureus [7]): 32 µg/mL
MBC (Staphylococcus aureus [8]): 32 µg/mL
MBC (Staphylococcus aureus [9]): 32 µg/mL
MBC (Staphylococcus aureus [10]): 16 µg/mL
MBC (Staphylococcus aureus [11]): 32 µg/mL
MBC (Staphylococcus aureus [12]): 32 µg/mL
MBC (Staphylococcus aureus [13]): 32 µg/mL
MBC (Staphylococcus aureus [14]): 64 µg/mL
MBC (Staphylococcus aureus [15]): 16 µg/mL
MBC (Staphylococcus aureus [16]): 32 µg/mL
MBC (Staphylococcus aureus [17]): 64 µg/mL
MBC (Staphylococcus aureus [18]): 64 µg/mL
MBC (Staphylococcus aureus [19]): 32 µg/mL
MBC (Staphylococcus aureus [20]): 32 µg/mL
MBC (Staphylococcus aureus [21]): 32 µg/mL
MBC (Escherichia coli [22]): 32 µg/mL
MBC [23]: 16 µg/mL
MBC (Staphylococcus aureus [24]): 16 µg/mL
MIC (Candida parapsilosis): 32 µg/mL
MIC (Nakaseomyces glabratus): 4 µg/mL
MIC (Candida albicans): 4 µg/mL
MIC (Candida tropicalis): 64 µg/mL
-logMIC (Staphylococcus aureus [25]): 4.529
MIC50 (Staphylococcus aureus [25]; Staphylococcus aureus): 8 µg/mL
MIC90 (Staphylococcus aureus [25]; Staphylococcus aureus): 16 µg/mL
MIC (Staphylococcus aureus [26]): 8 µg/mL
MIC (Staphylococcus aureus [27]): 16 µg/mL
MIC (Staphylococcus aureus [28]): 8 µg/mL
MIC (Staphylococcus aureus [29]): 8 µg/mL
MIC (Staphylococcus aureus [30]): 32 µg/mL
MIC (Staphylococcus aureus [31]): 16 µg/mL
MIC (Staphylococcus aureus [32]): 16 µg/mL
MIC (Staphylococcus aureus [33]): 8 µg/mL
MIC (Staphylococcus aureus [34]): 8 µg/mL
MIC (Staphylococcus aureus [35]): 16 µg/mL
MIC (Staphylococcus aureus [36]): 16 µg/mL
MIC (Staphylococcus aureus [37]): 8 µg/mL
MIC (Staphylococcus aureus [38]): 8 µg/mL
MIC (Staphylococcus aureus [39]): 16 µg/mL
MIC (Staphylococcus aureus [40]): 8 µg/mL
MIC (Staphylococcus aureus [41]): 32 µg/mL
MIC (Staphylococcus aureus [42]): 16 µg/mL
MIC (Staphylococcus aureus [43]): 8 µg/mL
MIC (Staphylococcus aureus [44]): 8 µg/mL
MIC (Staphylococcus aureus [45]): 16 µg/mL
MIC (Staphylococcus aureus [46]): 8 µg/mL
MIC (Pseudomonas aeruginosa): > 256 µg/mL
-logMIC (Escherichia coli [47]): 4.38
MIC (Escherichia coli [47]; Escherichia coli, ATCC 11229): 16 µg/mL
